Measured values pooled from the literature.
Compare with care: the assays were run in different laboratories.
ST14: Suppressor of tumorigenicity 14 protein (ST14, Homo sapiens, UniProt Q9Y5Y6)
CDK2 with cyclin A2: Cyclin-dependent kinase 2, with cyclin A2 (CDK2, Homo sapiens, UniProt P24941)

N=C(N)NCCC[C@H](NC(=O)C1(NC(=O)[C@H](Cc2cscn2)NC(=O)CCc2ccccc2)CC1)C(=O)c1nc2ccccc2s1  remaining activity (ST14; enzyme activity, inhibitor; 0.1 µM): 19%
C=CC(=O)N1CCC(COCC(=O)N2CCN(c3nc(-c4cnc(N)nc4C(F)F)nc(N4CCOC[C@@H]4C)n3)CC2)CC1  remaining binding (Vascular endothelial growth factor receptor 3 (FLT4, Homo sapiens, UniProt P35916); binding, competition with immobilised ligand; 1 µM): 83%
CNc1ncc2c(/C=C/C(=O)N3CCC(OC)CC3)nn(Cc3cccc(C(F)(F)F)c3)c2n1  remaining activity (ALK tyrosine kinase receptor (ALK, Homo sapiens, UniProt Q9UM73); enzyme activity, inhibitor, radiometric; 1 µM): 83%
N=C(N)NCCC[C@H](NC(=O)C1(NC(=O)[C@H](Cc2cscn2)NC(=O)CCc2ccccc2)CCCC1)C(=O)c1nc2ccccc2s1  remaining activity (ST14; enzyme activity, inhibitor; 0.1 µM): 84%
CC(=O)Nc1c(N)nc(SCC(=O)N/N=C/c2ccc([N+](=O)[O-])cc2)[nH]c1=O  inhibition (CDK2 with cyclin A2; enzyme activity, inhibitor; 200 pM): 1.89%
COc1cc(-c2cncc3c2CN(C)Cc2cc(N4CCNCC4)ccc2-3)cc(OC)c1OC  remaining activity (Cyclin-dependent kinase 2, with cyclin A (CDK2, Homo sapiens, UniProt P24941); enzyme activity, inhibitor; 1 µM): 100%
CC(=O)Nc1c(N)nc(SCC(=O)NN)[nH]c1=O  inhibition (CDK2 with cyclin A2; enzyme activity, inhibitor; 1 µM): 73%
CC(C)(C)[C@H](NC(=O)[C@H](Cc1cscn1)NC(=O)CCc1ccccc1)C(=O)N[C@@H](CCCNC(=N)N)C(=O)c1nc2ccccc2s1  remaining activity (ST14; enzyme activity, inhibitor; 0.1 µM): 89%
CNC(=O)c1cc(Oc2ccc(NC(=O)Nc3ccc(Cl)c(C(F)(F)F)c3)cc2)ccn1  inhibition (CDK2 with cyclin A2; enzyme activity, inhibitor; 20 nM): 43.1%
Cc1cc([C@@H](C)Nc2ccccc2C(=O)O)c2nc(N3CCC(F)(F)CC3)c(C#N)c(=O)n2c1  remaining binding (Mitogen-activated protein kinase 10 (MAPK10, Homo sapiens, UniProt P53779); binding, competition with immobilised ligand; 1 µM): 100%
